Calls of active or inactive are those of the source. The rule behind the calls is not given here.
Legend:
[1] = tested on: Cortical neurone; assay: Cytotoxicity against E17 Sprague-Dawley rat primary cortical neurons at 100 uM after 24 hrs by MTT assay relative to donepezil; type: cell-based
Procedure, shortened: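 Primary cortical neurons from E17 SD rat embryos, trypsin-dissociated and cultured 9 days in neurobasal/B27 on poly-L-lysine (3×10^4 cells/well). Treated at 10, 30 and 100 µM for 24 h, with donepezil as reference. MTT (5 mg/mL, 10 µL) for 4 h at 37 °C, absorbance 490 nm, viability as % of vehicle-treated cells; mean ± SEM.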

[2] = tested on: Mus musculus; assay: Reversal of scopolamine-induced dementia in ICR mouse assessed as decrease in escape latency time at 30 mg/kg, po administered 40 mins prior to scopolamine-challenge by water maze test; type: functional, organism-based
Procedure, shortened: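 Test compound as HCl salt, 30 mg/kg intragastric, given 40 min before scopolamine (4.5 mg/kg i.p.), which was given 20 min before the water maze. Escape latency and errors (entries into no-exit paths) recorded; mean ± SEM.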

[3] = Inhibition of Cu2+-mediated amyloid beta (1 to 42) (unknown origin) aggregation at 50 uM after 24 hrs by dot blot assay
Procedure, shortened: (§1)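 Aβ1-42 (2000 µM stock in 1% ammonium hydroxide) diluted in […], pH 6.6. Peptide 25 µM ± Cu(II) 25 µM ± compound 50 µM, incubated 37 °C for 24 h. Samples spotted on nitrocellulose, blocked in 5% milk, probed overnight at 4 °C with A11 (oligomers) or 6E10 (total Aβ), HRP secondary, densitometry. N = 4, mean ± SEM; EGCG control.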

[4] = Inhibition of Cu2+-induced amyloid beta (1 to 42 residues) (unknown origin) aggregation at 50 uM incubated at 37 degC for 24 hrs by dot immunoblot assay; procedure, shortened: as §1
[5] = target: T1, Acetylcholinesterase (Rattus norvegicus, UniProt P37136); assay: Inhibition of AChE in rat cortex homogenate using acetylthiocholine iodide as substrate after 20 mins by Ellman's method
T1 sequence (P37136 whole entry): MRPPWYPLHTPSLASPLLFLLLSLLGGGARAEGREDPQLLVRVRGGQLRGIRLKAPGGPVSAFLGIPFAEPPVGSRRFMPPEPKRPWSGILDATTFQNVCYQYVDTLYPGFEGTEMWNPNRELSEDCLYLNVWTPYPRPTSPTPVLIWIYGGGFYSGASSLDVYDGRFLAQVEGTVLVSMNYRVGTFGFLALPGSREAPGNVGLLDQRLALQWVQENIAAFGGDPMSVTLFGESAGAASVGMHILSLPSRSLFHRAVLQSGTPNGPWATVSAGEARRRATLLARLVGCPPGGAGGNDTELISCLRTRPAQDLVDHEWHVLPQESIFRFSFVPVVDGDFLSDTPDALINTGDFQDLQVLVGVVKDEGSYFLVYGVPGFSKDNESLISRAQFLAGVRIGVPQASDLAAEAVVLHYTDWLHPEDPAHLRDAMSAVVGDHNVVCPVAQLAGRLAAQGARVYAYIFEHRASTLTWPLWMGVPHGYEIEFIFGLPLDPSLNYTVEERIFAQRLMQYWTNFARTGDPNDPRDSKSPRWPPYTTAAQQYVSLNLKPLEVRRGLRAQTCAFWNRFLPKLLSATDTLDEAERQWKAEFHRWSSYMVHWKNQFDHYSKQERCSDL

[6] = Inhibition of Cu2+-mediated amyloid beta (1 to 42) peptide-induced cytotoxicity in E17 Sprague-Dawley rat primary cortical neurons assessed as neuroprotective activity by measuring increase in cell viability at 1 uM after 24 hrs by MTT assay
Procedure, shortened: (§2)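 Rat E17 primary cortical neurons after 9 days in culture. Aβ1-42 samples, prepared as for the dot blot (± Cu2+, ± compound), added to the cultures at 1 µM for 24 h. Viability by MTT, normalized to the vehicle group. EGCG and clioquinol as positive controls.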

[7] = target: Amyloid-beta precursor protein (Homo sapiens) (UniProt P05067); assay: Inhibition of amyloid beta (1 to 42) (unknown origin) self aggregation at 50 uM incubated at 37 degC for 24 hrs by dot immunoblot assay; procedure, shortened: as §1
Amyloid-beta precursor protein (Homo sapiens), sequence (P05067 whole entry): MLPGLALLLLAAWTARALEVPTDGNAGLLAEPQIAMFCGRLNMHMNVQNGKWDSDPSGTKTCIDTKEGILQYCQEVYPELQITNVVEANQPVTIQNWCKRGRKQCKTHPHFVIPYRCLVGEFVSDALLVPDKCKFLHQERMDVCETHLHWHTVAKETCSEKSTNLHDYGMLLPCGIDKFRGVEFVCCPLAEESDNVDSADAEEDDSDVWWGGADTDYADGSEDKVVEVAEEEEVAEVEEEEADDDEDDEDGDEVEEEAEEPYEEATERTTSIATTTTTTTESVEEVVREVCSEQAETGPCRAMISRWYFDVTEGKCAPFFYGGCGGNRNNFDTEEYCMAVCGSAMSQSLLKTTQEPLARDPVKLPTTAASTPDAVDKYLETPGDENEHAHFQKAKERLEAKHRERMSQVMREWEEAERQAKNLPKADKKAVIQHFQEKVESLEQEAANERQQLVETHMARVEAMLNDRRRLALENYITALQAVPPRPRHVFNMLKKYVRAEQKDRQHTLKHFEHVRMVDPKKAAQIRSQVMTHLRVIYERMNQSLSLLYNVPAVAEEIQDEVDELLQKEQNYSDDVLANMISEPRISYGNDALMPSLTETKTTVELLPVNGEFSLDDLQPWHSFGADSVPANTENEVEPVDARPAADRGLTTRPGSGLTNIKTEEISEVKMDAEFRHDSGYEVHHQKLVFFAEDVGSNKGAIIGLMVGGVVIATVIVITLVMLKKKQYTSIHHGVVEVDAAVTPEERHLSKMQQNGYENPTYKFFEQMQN

[8] = Antioxidant activity assessed as inhibition of Cu2+-mediated redox cycling induced hydroxyl radicals generation at 15 uM in presence of ascorbate by fluorescence assay
Procedure, shortened: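 Hydroxyl radicals from Cu(II) (5 µM) and ascorbate (150 µM), with deferoxamine 1 µM, in PBS (20 mM, 100 mM NaCl, pH 7.4, 0.1% methanol). Ligand at 15 µM, with EDTA as positive control. Conversion of coumarin-3-carboxylic acid (50 µM) to fluorescent 7-hydroxy-CCA followed at 37 °C (ex 395/em 450 nm). Run in triplicate.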

[9] = target: Butyrylcholinesterase (Rattus norvegicus) (UniProt Q9JKC1); assay: Inhibition of BuChE in rat serum at 40 uM using butyrylthiocholine iodide as substrate after 20 mins by Ellman's method
Butyrylcholinesterase (Rattus norvegicus), sequence (Q9JKC1 as listed by the source): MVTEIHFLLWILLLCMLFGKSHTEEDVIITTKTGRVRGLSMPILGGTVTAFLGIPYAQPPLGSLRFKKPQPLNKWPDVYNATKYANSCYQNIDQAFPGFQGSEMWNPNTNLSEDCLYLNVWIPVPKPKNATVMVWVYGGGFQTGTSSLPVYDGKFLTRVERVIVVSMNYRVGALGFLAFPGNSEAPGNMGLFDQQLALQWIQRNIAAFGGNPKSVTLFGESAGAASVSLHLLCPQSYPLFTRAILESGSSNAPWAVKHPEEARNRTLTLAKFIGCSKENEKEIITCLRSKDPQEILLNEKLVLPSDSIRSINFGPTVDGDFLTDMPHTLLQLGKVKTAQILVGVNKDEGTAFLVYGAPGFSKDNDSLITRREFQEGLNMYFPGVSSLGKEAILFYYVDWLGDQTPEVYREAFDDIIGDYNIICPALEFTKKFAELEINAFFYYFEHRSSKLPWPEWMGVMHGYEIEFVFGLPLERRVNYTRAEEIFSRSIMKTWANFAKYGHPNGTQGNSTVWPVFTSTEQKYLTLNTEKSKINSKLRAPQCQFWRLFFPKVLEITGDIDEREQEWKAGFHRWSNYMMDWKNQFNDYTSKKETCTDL

[10] = Antioxidant activity assessed as trolox equivalent of AAPH radical scavenging activity preincubated for 10 mins followed by AAPH addition measured every 2 mins for 180 mins by ORAC-FL assay; type: functional
Procedure, shortened: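 Compound at 20 µM (diluted from 10 mM DMSO stock in 75 mM phosphate, pH 7.4) with fluorescein (0.117 µM diluted) for 10 min at 37 °C, then AAPH (40 mM solution) added. Fluorescence (ex 485/em 535) read every 2 min for 180 min. […] Triplicate wells, ≥3 runs.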

[11] = species on record: Homo sapiens; assay: Selectivity index, ratio of IC50 for recombinant human MAOA to IC50 for recombinant human MAOB
Procedure, shortened: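 Recombinant human MAO-A (12.5 µg/mL) or MAO-B (75 µg/mL) preincubated 15 min at 37 °C with compound (diluted from 10 mM DMSO stock in 50 mM KH2PO4, pH 7.4). Amplex Red working solution added: 2 mM p-tyramine (MAO-A) or benzylamine (MAO-B), 2 U/mL HRP. After 15 min at 37 °C, fluorescence read (ex 545/em 590), background from enzyme-free wells subtracted.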

[12] = target: Amyloid-beta precursor protein (Homo sapiens) (UniProt P05067); assay: Inhibition of amyloid beta (1 to 42) peptide (unknown origin) self aggregation-induced cytotoxicity in E17 Sprague-Dawley rat primary cortical neurons assessed as neuroprotective activity by measuring increase in cell viability at 1 uM after 24 hrs by MTT assay; procedure, shortened: as §2
[13] = Metal chelating activity assessed as compound-Zn2+ complex formation at 40 uM in presence of ZnCl2 after 30 mins by UV-visible spectrophotometric analysis
Procedure, shortened: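 UV–vis spectra (200–500 nm) of compound at 40 µM final, alone or with CuCl2, FeSO4, FeCl3 or ZnCl2 (20 µM final), after 30 min in 20 mM HEPES, 150 mM NaCl, pH 7.4, at room temperature.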

Q: Which Activity [1] does the source give for C#CCN(C)Cc1cn(-c2cc(NC(=S)NCC)ncn2)cn1 here?
A: The Activity was “Non-Toxic”.

Q: And the Activity [2]?
A: The Activity was “Active”.

Q: And the inhibition [3]?
A: The inhibition was “Active”.

Q: And the inhibition [4]?
A: The inhibition was “Active”.

Q: What about the IC50 [5] of the same molecule?
A: The IC50 was 324 nM.

Q: And the Activity [6]?
A: Its Activity is “Active”.

Q: What about the inhibition [7] of the same molecule?
A: The inhibition was “inactive”.

Q: And the Activity [8]?
A: The Activity was “Active”.

Q: And the inhibition [9]?
A: Its inhibition is 12.6%.

Q: What about the Activity (umolequiv/umol) [10] of the same molecule?
A: Its Activity (umolequiv/umol) is 1.13.

Q: What about the Ratio IC50 [11] of the same molecule?
A: The Ratio IC50 was over 35.

Q: What about the Activity [12] of the same molecule?
A: The Activity was “inactive”.

Q: What about the Activity [13] of the same molecule?
A: The Activity was “inactive”.
